High-throughput results (PubChem)
Shown are actives, neighbours in structure and some others; about 1.5% of the full set was active somewhere.
MLL AF4-AF9 inh: MLL-AF4/AF9 protein interaction inhibition. 350,000 tested, 0.47% active. inhibition, % at 10 µM. P42568. AlphaScreen, biotin-AF4 peptide binding to FLAG-AF9;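 active means every replicate reaching a set inhibition limit, whatever the replicate mean, cut at about 25% in these data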;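 further: 0% = plate neutral control median and 100% = total signal loss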
S100A4 inh HTS: blocks human S100A4 binding to myosin IIA peptide | AID 652163 | 360,000 tested, 0.14% active | inhibition, % at 10.7 µM | S100A4/TAMRA-MyoIIA peptide fluorescence polarization | P26447;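 active means mean inhibition of at least 70% across replicates, with every replicate also reaching that level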
Target sequence (P26447 whole entry, looked up): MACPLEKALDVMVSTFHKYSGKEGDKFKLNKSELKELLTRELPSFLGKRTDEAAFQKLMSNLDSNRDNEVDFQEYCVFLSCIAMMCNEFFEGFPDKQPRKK
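Material: S100A4 monomer protein / Buffer or medium: 50 mM HEPES pH 7.2, 10 mM CaCl2, 100 mM KCl / Times: 5 min incubation before reading / Benchmarks: neutral control DMSO, positive control TFP / Reagent: labelled myosin peptide probe, 5 nM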
RAD54 branch: RAD54 (human) branch migration inhibition; Q92698; RAD54 Holliday junction branch migration, FAM/BHQ fluorescence; inhibition, % at 10.4 µM; 360,000 tested, 0.14% active;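 active means mean normalized replicate activity at least 40 and at least half of replicates scoring 40 or more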;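 further: 0% = median of neutral control wells and 100% = median of positive control wells; inhibitors cause a drop in the FAM fluorescence signal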
RAD52 anneal inh: RAD52 (human) annealing inhibition; P43351; recombinant RAD52 DNA annealing, FRET fluorescence; inhibition, % at 18.7 µM; 360,000 tested, 0.46% active; AID 651710;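 active means every replicate showing at least 50% inhibition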
Target sequence (P43351 whole entry, looked up): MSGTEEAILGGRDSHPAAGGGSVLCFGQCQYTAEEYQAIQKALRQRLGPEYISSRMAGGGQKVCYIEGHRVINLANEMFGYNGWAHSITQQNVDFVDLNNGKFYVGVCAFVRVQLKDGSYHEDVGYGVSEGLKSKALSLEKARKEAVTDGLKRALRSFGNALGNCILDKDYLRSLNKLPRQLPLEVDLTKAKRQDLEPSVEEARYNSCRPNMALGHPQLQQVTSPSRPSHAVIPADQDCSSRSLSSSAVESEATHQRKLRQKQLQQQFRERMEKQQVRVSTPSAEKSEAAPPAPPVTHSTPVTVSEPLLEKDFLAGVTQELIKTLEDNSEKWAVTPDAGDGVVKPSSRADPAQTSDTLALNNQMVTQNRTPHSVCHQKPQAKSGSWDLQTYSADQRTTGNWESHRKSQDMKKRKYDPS
dFosB activator: enhances mouse delta FosB homodimer DNA binding. 340,000 tested, 0.99% active. purified delta FosB, TAMRA-CDK5 oligo fluorescence polarization; percent of positive-control signal above neutral wells. AID 493131. activation, % at 25 µM. P13346;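 active means mean activation above about 17%, with every replicate also reaching it, limit read from the data, passing the limit was not always enough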
The depositor's hits bear a star; i = inactive; ? = inconclusive; · = not tested or not shown; + = active, no number; ! = repeats disagree.

SMILES	MLL AF4-AF9 inh	S100A4 inh HTS	RAD54 branch	RAD52 anneal inh	dFosB activator
O=C(Nc1ccc(NC(=O)c2cccs2)cc1)c1ccc2c(c1)OCCO2	-17	1	·	-7	17*
O=C(O)c1ccccc1-c1c2cc(I)c(=O)c(I)c-2oc2c(I)c(O)c(I)cc12	-2	+	-425	i	?
O=C(Nc1cc(Cl)ccc1Cl)C1CC(=O)N(c2ccccc2)C1 (stereo unspecified)	-2	-5	1	-7	20*
COc1ccc(CN(C)C[C@@H]2Oc3ccc(NC(=O)NC4CCCCC4)cc3C(=O)N([C@@H](C)CO)C[C@H]2C)cc1	0	9	63*	6	·
COc1ccc2sc(N(CCN(C)C)C(=O)/C=C/c3cccs3)nc2c1	33*	-3	·	12	?
COc1cc(Cl)c(C)cc1NC(C)C(=O)Nc1cc(C(F)(F)F)ccc1N1CCOCC1 (stereo unspecified)	·	·	·	·	-8
CC(C)NC(=O)Nc1ccc2c(c1)C(=O)N([C@H](C)CO)C[C@@H](C)[C@@H](CN(C)C(=O)Nc1ccc(F)cc1)O2	-1	·	·	·	·
C[C@@H]1CN([C@H](C)CO)C(=O)c2cc(NS(=O)(=O)c3cn(C)cn3)ccc2O[C@H]1CN(C)CC1CCCCC1	-2	3	6	6	·
COc1cccc(S(=O)(=O)N2C[C@@H](O)COC[C@@H]3O[C@H](CC(=O)NCCCN4CCOCC4)CC[C@H]32)c1	-1	-14	9	-13	·
CC=Cc1ccc2n(c1=O)C[C@H]1[C@H](CO)[C@@H](C(=O)N3CCC(Cc4ccccc4)CC3)N(CC)[C@@H]21 (mixture of isomers)	-1	-7	7	-5	·
CCCNC(=O)N[C@H]1C=C[C@@H](CC(=O)N2CCN(C)CC2)O[C@@H]1CO	6	125*	-13	-1	·
Cc1cccc(-c2n[nH]c(S(C)(=O)=O)c2C#N)c1	97*	12	·	-9	7
CN1CCN(C(=O)C[C@@H]2CC[C@@H]3[C@H](COC[C@H](O)CN3C(=O)C3CCCC3)O2)CC1	-1	-5	-1	-9	·
O=C(NNc1ncnc2sccc12)c1ccc(Cl)cc1	-1	-3	-3	4	0
CCCNC(=O)N1[C@@H]2c3ccc(-c4ccccc4OC)c(=O)n3C[C@@H]2[C@@H](CO)[C@@H]1C(=O)NC1CCC1	2	116*	15	5	·
O=S(=O)(c1ccccc1)N1CCCCN2[C@H](CO)[C@H](c3ccc(-c4ccccc4F)cc3)[C@H]2C1	1	6	5	52*	·
CCNC(=O)[C@H]1[C@H](CO)[C@H]2Cn3c(ccc(-c4ccc(F)cc4)c3=O)[C@@H]1N2C	-2	138*	12	7	·
C[C@@H]1CN([C@@H](C)CO)C(=O)c2cc(NC(=O)Nc3ccccc3)ccc2O[C@H]1CN(C)S(=O)(=O)c1ccc(F)cc1	-9	-4	8	4	·
Fc1ccc(Nc2nc(NCc3ccco3)c3ccccc3n2)cc1	·	-1	5	3	53*
COc1ccc(Cl)cc1C(Nc1cccnc1)c1ccc2cccnc2c1O (stereo unspecified)	26*	-4	·	-11	4
CCCN1C(=O)/C(=C\C=C2\N(CC)c3ccccc3C2(C)C)SC1=S	-1	-43	-20	-137	-99
C[C@H]1CCCCO[C@@H](CN(C)C(=O)CCCN(C)C)[C@@H](C)CN([C@@H](C)CO)C(=O)c2cc(NC(=O)c3ccncc3)ccc2O1	-18	-7	·	16	·
O=C(CCCC(=O)c1ccccc1)Nc1ccc(F)cc1	-5	-2	7	-4	-2
C[C@@H]1CN([C@@H](C)CO)S(=O)(=O)c2ccc(C#CC(C)(C)O)cc2O[C@@H]1CN(C)C(=O)CN(C)C	-2	-12	5	0	·
CCc1cc2cc3c(cc2nc1SCC(=O)Nc1nccs1)OCO3	·	·	-13	·	8
SMILES	MLL AF4-AF9 inh	S100A4 inh HTS	RAD54 branch	RAD52 anneal inh	dFosB activator
CNC[C@@H]1Oc2ccc(NS(=O)(=O)c3cn(C)cn3)cc2C(=O)N([C@H](C)CO)C[C@H]1C	-4	15	-7	-5	·
O=C(Nc1ccc2c(c1)OCO2)N1[C@@H]2CNC[C@H]1C2c1ccc(/C=C/c2ccccc2)cc1 (stereo partly specified)	10	-12	·	60*	·
COc1ccc2c3c([nH]c2c1)[C@H](CO)N(C(=O)Nc1cccc(F)c1)CC31CCN(CC2CC2)CC1	12	-3	·	25	·
O=C(CCC(=O)NNC(=O)COc1ccccc1)NCc1ccccc1	-45	4	0	2	5
CC(=O)Nc1cc2cc(NS(=O)(=O)c3ccc(C)cc3)ccc2oc1=O	-1	2	0	13	155*
CCOc1cc(-c2sc(Nc3ccc(CC)cc3)n[n+]2-c2ccccc2)ccc1OC	27*	-6	3	-12	4
C#CCOCCOCCOCCNc1nc(N2CCN(C(=O)[C@H](CCCCN)n3cc([C@@H](N)[C@H](C)CC)nn3)CC2)nc(N2CCN(C(=O)[C@H](CCC(=O)O)n3cc([C@@H](N)CCCCN)nn3)CC2)n1	34*	3	-12	45	3
C[C@@H]1CN([C@@H](C)CO)C(=O)c2cc(NC(=O)CCN3CCOCC3)ccc2O[C@H]1CN(C)CC1CCCCC1	-4	24	5	-9	·
O=C(Nc1ccccc1F)N1C[C@@H]2N[C@H](C1)C2c1ccc(/C=C/c2ccccc2)cc1 (stereo partly specified)	8	18	·	69*	·
CN(CC(=O)Nc1ccc(Cl)cc1)S(=O)(=O)c1ccc2c(c1)n(C)c(=O)c(=O)n2C	0	2	-3	-21	12
O=C(Nc1cc(F)ccc1F)N[C@@H]1C=C[C@H](CC(=O)N2CCc3ccccc3C2)O[C@@H]1CO	1	4	0	-5	·
CCOc1ccc(-c2nnn(CC(=O)NCc3ccc(OC)cc3)n2)cc1OCC	·	·	-6	·	29*
Cn1c(C(=O)NCCCN2CCN(c3ccccc3F)CC2)cc2c(=O)n(C)c3ccccc3c21	10	-2	-13	-2	-15
CC=Cc1ccc2n(c1=O)C[C@H]1[C@H](CO)[C@@H](C(=O)N(C)C)N(CCC(F)(F)F)[C@@H]21 (mixture of isomers)	-1	5	-1	-15	·
Cc1ccccc1-c1ccc(C2[C@@H]3CN(C(=O)C4CC4)C[C@H]2N3)cc1 (stereo partly specified)	-13	8	·	84*!	·
COCc1nnc(NC(=O)CCN2C(=O)c3ccccc3C2=O)s1	·	·	2	·	3
CO[C@H]1CN(C)C(=O)c2ccc(NC(=O)C3CCCCC3)cc2OC[C@H](C)N(Cc2cccnc2)C[C@H]1C	0	16	-3	-2	·
COc1ccc(-c2ccc3c(c2)[C@@H]2[C@@H](CCN2C(=O)C2CC2)[C@@H](CO)N3C)cc1	1	6	10	68*	·
CSc1nc(C)c2c(n1)N(c1ccc(F)cc1)CC2	·	·	·	·	-3
C[C@H](CO)N1C[C@H](C)[C@H](CN(C)Cc2ccc(-c3ccccc3)cc2)Oc2ccc(N(C)C)cc2CC1=O	29*	5	-9	-8	·
